One may read the Km as the substrate concentration at which the rate is half of its maximum. As usually defined, the kcat is the maximal rate divided by the concentration of active sites.

This is an account of results in article PMC3954597 (Biochemistry, 2014).

Where “and” joins values, the source holds several entries; their conditions need not be identical. Identical values can stand only once. Like-named read-outs stand apart in the source and are kept apart here.

Test [1] has as its target T1, TCPTP (Homo sapiens, UniProt P17706).
T1 sequence (P17706 1-314): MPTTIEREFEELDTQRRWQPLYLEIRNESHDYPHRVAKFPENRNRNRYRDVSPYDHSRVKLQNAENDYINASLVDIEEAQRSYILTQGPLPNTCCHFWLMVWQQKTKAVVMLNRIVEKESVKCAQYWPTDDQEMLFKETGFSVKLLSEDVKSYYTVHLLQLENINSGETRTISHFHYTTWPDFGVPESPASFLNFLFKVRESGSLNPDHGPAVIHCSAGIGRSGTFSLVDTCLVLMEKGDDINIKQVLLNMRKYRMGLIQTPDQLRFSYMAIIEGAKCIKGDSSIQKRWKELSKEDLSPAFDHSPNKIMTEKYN
The test is described as follows: PTP assay, TCPTP. The class given is biochemical.

Test [2] addresses T2, PTPRD (Homo sapiens, UniProt P23468).
T2 sequence (P23468 1299-1899): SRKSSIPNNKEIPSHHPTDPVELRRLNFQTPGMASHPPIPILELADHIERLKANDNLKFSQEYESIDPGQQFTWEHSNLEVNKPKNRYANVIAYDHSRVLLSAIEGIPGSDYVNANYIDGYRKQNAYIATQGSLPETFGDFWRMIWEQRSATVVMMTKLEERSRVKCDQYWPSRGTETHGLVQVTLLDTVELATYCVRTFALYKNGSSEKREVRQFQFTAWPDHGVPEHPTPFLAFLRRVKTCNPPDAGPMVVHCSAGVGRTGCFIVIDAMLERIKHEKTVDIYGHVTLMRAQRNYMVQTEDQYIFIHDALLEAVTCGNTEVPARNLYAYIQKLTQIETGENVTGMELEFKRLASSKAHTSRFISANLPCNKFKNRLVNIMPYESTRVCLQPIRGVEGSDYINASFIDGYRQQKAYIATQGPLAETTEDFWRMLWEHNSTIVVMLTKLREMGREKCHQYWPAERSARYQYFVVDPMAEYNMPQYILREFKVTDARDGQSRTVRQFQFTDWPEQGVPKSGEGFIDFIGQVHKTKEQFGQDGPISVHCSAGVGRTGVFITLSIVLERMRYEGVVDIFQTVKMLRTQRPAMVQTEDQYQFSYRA
As to the kind of experiment: PTP assay, PTPRD. The class given is biochemical.

Test [3] addresses T3, PTPD1 (Homo sapiens, UniProt Q16825).
T3 sequence (Q16825 875-1174): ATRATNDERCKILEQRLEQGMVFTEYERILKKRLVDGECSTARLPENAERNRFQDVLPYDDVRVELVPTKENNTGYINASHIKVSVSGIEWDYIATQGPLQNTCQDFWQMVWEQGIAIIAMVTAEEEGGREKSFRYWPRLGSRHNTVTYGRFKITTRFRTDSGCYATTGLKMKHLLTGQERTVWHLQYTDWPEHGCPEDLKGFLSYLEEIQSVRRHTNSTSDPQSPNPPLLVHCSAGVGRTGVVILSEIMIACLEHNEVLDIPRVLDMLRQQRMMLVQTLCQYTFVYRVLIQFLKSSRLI
The test is described as follows: PTP assay, PTPD1. Format: biochemical. The method, boiled down:
(§1)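 His-tagged catalytic domains were made in E. coli: PTPD2 aa 876–1187 and PTPRC aa 620–1236 with N-terminal tags, PTPD1 aa 875–1174 and SHP-2 aa 199–593 with C-terminal tags. Enzyme was added at 0.5–20000 nM final. A282 (Δε 1102 M−1 cm−1) was followed. Constants came from Michaelis–Menten fits of initial rates (<60 s), or from fits of progress curves run to substrate depletion.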

The target in test [4] is T4, SHP-1 (Homo sapiens, UniProt P29350). Conditions: catalytic domain; cited from earlier work.
T4 sequence (P29350 205-595): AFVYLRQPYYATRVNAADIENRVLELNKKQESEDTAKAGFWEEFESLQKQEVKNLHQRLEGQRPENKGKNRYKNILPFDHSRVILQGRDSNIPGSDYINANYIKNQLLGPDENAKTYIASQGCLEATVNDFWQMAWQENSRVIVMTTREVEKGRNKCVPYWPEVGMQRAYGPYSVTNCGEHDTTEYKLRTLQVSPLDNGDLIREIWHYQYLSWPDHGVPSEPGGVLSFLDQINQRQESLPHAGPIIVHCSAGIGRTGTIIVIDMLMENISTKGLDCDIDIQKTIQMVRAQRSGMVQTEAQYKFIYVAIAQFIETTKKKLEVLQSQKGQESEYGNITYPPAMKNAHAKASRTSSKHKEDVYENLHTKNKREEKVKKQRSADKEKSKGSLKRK
Test [5] has as its target T5, PTPRC (Homo sapiens, UniProt P08575).
T5 sequence (P08575 620-1236): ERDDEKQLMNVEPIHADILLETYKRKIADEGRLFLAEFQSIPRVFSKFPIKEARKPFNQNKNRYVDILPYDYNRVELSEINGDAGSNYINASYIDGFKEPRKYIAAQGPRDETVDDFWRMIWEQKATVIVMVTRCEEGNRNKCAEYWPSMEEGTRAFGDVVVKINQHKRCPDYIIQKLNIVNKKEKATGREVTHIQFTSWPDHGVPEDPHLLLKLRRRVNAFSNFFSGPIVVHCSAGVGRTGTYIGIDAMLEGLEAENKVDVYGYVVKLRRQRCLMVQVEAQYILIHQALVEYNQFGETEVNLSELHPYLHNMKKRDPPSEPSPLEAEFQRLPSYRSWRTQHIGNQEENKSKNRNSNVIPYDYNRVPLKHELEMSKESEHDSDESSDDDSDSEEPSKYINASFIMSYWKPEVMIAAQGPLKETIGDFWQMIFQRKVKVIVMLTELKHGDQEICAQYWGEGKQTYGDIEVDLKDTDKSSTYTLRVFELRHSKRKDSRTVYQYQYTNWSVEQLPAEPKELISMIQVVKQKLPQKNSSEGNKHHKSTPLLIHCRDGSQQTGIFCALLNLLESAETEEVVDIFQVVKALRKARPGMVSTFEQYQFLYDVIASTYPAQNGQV
The test is described as follows: PTP assay, PTPRC. The class given is biochemical. Conditions: for Km / kcat / kcat/KM x10^6: catalytic domain, 100 mM HEPES pH 7.4, monitored at 282 nm. The method, boiled down: as §1

In test [6] the target is T6, SHP-2 (Homo sapiens, UniProt Q06124).
T6 sequence (Q06124 199-593): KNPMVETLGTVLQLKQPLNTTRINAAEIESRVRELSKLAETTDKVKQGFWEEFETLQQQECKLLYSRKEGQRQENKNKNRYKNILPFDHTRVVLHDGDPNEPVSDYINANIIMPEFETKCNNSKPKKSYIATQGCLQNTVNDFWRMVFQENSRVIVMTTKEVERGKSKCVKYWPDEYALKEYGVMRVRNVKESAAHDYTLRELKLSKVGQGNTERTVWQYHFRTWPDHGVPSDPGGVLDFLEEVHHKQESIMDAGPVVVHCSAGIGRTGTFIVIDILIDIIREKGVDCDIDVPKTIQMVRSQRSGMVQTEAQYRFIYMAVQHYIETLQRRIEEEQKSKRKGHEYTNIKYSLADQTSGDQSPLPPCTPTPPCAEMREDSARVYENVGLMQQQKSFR
As to the kind of experiment: PTP assay, SHP-2. Conditions: catalytic domain; 100 mM HEPES pH 7.4; monitored at 282 nm. Format: biochemical. Summed up: as §1

In test [7] the target is T4, SHP-1. The test is described as follows: PTP assay, SHP-1. Format: biochemical. Conditions: catalytic domain; 100 mM HEPES pH 7.4; monitored at 282 nm. The method, boiled down:
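E. coli-expressed catalytic domains were used: wild-type, R24M or R47E PTP1B (aa 1–321), and SHP-1 (aa 205–595). Reactions started with PTP (0.5–20000 nM final) and dephosphorylation was monitored continuously at 282 nm. kcat, KM and kcat/KM came from initial-rate fits (Michaelis–Menten, or V = kcat[E][S]/KM when KM >> [S]) or from fits of progress curves.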

The mark [8] stands for this setting: catalytic domain, 100 mM HEPES pH 7.4, monitored at 282 nm.
Where [9] appears, read: kcat/KM of neutral peptide over basic Ac-YRKRFpYRYKF-NH2.
The mark [10] stands for this setting: kcat/KM of acidic peptide over basic Ac-YRKRFpYRYKF-NH2.
[11] abbreviates: kcat/KM of acidic peptide over neutral Ac-SASASpYSASA-NH2.

Turning to Ac-SASASpYSASA-NH2, the Michaelis-Menten constant (Km) is 10 ± 1 µM in test [1] (setting [8]); 1990 µM and 2000 µM in test [4]; 170 ± 20 µM in test [5]. The kcat in test [1] (setting [8]) is 17 ± 2 s⁻¹; in test [4], 26 ± 4 s^−1 and 26 ± 4 ^c s^−1; in test [5] it was 340 ± 50 s⁻¹. Also, the “kcat/KM x10^6” value is listed as 1.7 x10^6 M^−1 s^−1 in test [1] (setting [8]); 0.00068 x10^6 M^−1 s^−1 in test [2] (setting [8]); 0.0000038 x10^6 M^−1 s^−1 in test [3] (setting [8]); 0.013 x10^6 M^−1 s^−1 in test [4]; 2.0 x10^6 M^−1 s^−1 in test [5]. The “Neutral/Basic ratio of kcat/KM values” in test [1] (setting [9]) is recorded as 53; in test [2] (setting [9]), 1; in test [3] (setting [9]), 0.7; in test [5] (setting [9]) it was 41.
In the case of Ac-YDEDFpYDYEF-NH2, the Km in test [2] (setting [8]) was above 60 µM; in test [3] (setting [8]), 26 ± 5 µM; in test [5], 7 ± 0.9 µM. Also, the catalytic constant (kcat) in test [2] (setting [8]) was above 0.86 s⁻¹; in test [3] (setting [8]), 0.032 ± 0.005 s⁻¹; in test [5], 300 ± 20 s⁻¹. The “kcat/KM x10^6” value in test [2] (setting [8]) was 0.014 x10^6 M^−1 s^−1; in test [3] (setting [8]) it was 0.0012 x10^6 M^−1 s^−1; in test [5], 43 x10^6 M^−1 s^−1. For the same substance, the “Acidic/Basic ratio of kcat/KM values” in test [2] (setting [10]) is 21; in test [3] (setting [10]) it was 220; in test [5] (setting [10]), 880. For the same substance, the “Acidic/Neutral ratio of kcat/KM values” came to 21 in test [2] (setting [11]), 330 in test [3] (setting [11]) and 22 in test [5] (setting [11]).
On to Ac-YRKRFpYRYKF-NH2, for which the “kcat/KM x10^6” value in test [1] (setting [8]) is given as 0.032 x10^6 M^−1 s^−1; in test [6], 0.00015 x10^6 M^−1 s^−1; in test [2] (setting [8]), 0.0007 x10^6 M^−1 s^−1; in test [3] (setting [8]) it was 0.0000057 x10^6 M^−1 s^−1; in test [7], 0.00023 x10^6 M^−1 s^−1; in test [5], 0.049 x10^6 M^−1 s^−1.
